The list is not random: actives were taken first. Their share in the collection is about 2.3%.
TRPC6 inhibitor = inhibitors of mouse TRPC6 channel. HEK293-TRPC6, membrane potential dye, ACh-evoked depolarization; stronger effect = lower value. B-score at 10 µM. AID 2553. 310,000 tested, 1.1% active. Q61143;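 active = B-score under library mean minus 3 SD, initial fluorescence not abnormally high, positive integrated signal ratio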;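 note: B-score derived from integrated fluorescence ratio over the kinetic read; more negative B-score means stronger inhibition of depolarization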
TRPC6 act = activators of mouse TRPC6 channel. HEK293-TRPC6 membrane potential dye fluorescence; stronger effect = higher value. B-score at 10 µM. Q61143. 310,000 tested, 0.13% active;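 active = B-score of the integrated fluorescence ratio above library mean plus 3 SD, and starting fluorescence ratio within library mean plus 5 SD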;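 note: higher score means more depolarization so channel activation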
TRPC4 PAM = TRPC4 (mouse) allosteric potentiation. Q9QUQ5. HEK293 TRPC4beta/mu-opioid, DAMGO EC20, Fluo-4 Ca2+ flux; stronger effect = higher value. B-score at 10 µM. 310,000 tested, 0.42% active;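 active = B-score of calcium response area above 5 SD of library B-scores, with initial fluorescence ratio within 5 SD of library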;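 note: B-score of integrated fluorescence ratio over time as area under calcium response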
Target sequence (Q9QUQ5 whole entry, looked up): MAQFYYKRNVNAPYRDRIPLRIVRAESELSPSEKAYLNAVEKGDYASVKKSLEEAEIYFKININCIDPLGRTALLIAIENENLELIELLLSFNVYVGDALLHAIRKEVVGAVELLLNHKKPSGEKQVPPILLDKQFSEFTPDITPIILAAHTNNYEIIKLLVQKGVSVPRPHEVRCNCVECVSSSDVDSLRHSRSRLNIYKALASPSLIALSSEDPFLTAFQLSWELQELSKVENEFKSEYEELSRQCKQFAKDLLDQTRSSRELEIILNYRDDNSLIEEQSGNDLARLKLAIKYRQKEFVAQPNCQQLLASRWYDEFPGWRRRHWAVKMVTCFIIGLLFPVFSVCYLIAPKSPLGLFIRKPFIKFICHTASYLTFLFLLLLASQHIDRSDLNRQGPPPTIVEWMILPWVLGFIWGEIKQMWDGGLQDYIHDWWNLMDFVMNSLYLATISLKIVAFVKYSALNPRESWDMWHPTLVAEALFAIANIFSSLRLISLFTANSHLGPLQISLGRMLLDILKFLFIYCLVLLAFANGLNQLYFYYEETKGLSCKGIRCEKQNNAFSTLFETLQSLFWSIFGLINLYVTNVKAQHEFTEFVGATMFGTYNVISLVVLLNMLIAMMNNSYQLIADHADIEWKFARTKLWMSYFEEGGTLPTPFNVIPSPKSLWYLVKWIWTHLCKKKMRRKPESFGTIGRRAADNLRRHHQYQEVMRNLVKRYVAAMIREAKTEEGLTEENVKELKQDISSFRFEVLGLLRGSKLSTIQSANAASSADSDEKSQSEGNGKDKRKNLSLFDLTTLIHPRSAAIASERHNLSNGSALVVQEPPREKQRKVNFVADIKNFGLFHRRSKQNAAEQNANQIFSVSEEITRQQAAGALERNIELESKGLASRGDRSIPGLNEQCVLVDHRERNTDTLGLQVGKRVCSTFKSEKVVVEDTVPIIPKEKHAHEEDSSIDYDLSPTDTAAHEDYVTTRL
TRPC4 inh = inhibitors of mouse TRPC4 channel; 300,000 tested, 0.39% active; B-score at 10 µM; Q9QUQ5; HEK293 TRPC4beta/mu-opioid, DAMGO-evoked Fluo4 calcium flux; stronger effect = lower value;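 active = B-score over 3 SD under the library average, no early fluorescence shift, positive overall ratio signal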
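Signal: kinetic Fluo4 fluorescence imaging of calcium influx. Material: stable TRPC4beta/mu-opioid receptor HEK293 cells. Probe or stimulus: DAMGO in two steps, submaximal then maximal.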
TRPC4 agonist = opens the mouse TRPC4 cation channel; B-score at 10 µM; HEK293 TRPC4beta/mu-opioid, Fluo4 calcium fluorescence; stronger effect = higher value; 310,000 tested, 0.49% active; Q9QUQ5;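 active = B-score above 5 SD of library B-scores, and initial fluorescence ratio not above library mean plus 5 SD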;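 note: positive B-score marks a calcium rise read as TRPC4 activation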
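Material: HEK293 stable line with TRPC4beta plus mu-opioid receptor; technique: Fluo4 calcium-sensitive dye fluorescence, kinetic, 1 Hz baseline; timing: Fluo4 dye loading 45 min at room temperature, 110 s recording; controls: assay buffer as low control, maximal DAMGO as high control; read-out: integrated baseline-normalised fluorescence ratio, converted to per-well B score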
TRPC4 sel inh 2 = second check of whether TRPC6 inhibitors also affect mouse TRPC4. shares compounds with TRPC6 inhibitor. HEK293 TRPC4/MOR, membrane potential dye fluorescence; channel activated by saturating DAMGO dose. inhibition, % at 10 µM. 920 tested, 42% active;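 active = compounds whose fluorescence signal differed from control wells by over 3 SD, either direction, in both duplicate plates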
TRPC4 spec = tests whether TRPC6 inhibitors also affect mouse TRPC4; shares compounds with TRPC6 inhibitor; HEK293 TRPC4/mu-opioid, membrane potential fluorescence; activity change, negative = inhibition, % at 10 µM; 920 tested, 61% active; AID 2777;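 active = rise or fall in signal beyond 3 SD of buffer-only wells in both replicate plates, either sign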;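 note: integrated kinetic ratio of fluorescence range over baseline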
HEK293 MPD ctr 2-1 = second check of TRPC6 inhibitor effects in parental HEK293 cells. shares compounds with TRPC6 inhibitor. parental HEK293 membrane potential dye fluorescence; maximal acetylcholine challenge after compound addition. signal change vs control, % at 10 µM. 920 tested, 31% active. AID 2779;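 active = membrane potential signal moving either way by over 3 SD of the maximum-effect control, in both duplicate plates, meaning non-specific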
HEK293 MPD ctr-1 = checks TRPC6 inhibitor effects in parental HEK293 cells. parental HEK293 membrane potential dye fluorescence. membrane potential signal change, % at 10 µM. 920 tested, 60% active. shares compounds with TRPC6 inhibitor. AID 2780;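 active = membrane potential signal shifting up or down by more than 3 SD of buffer-only wells, on both duplicate plates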
HEK293 MPD ctr-2 = checks TRPC6 modulator effects in parental HEK293 cells. 2,400 tested, 51% active. membrane potential signal change, % at 10 µM. membrane potential dye fluorescence. shares compounds with TRPC6 inhibitor. AID 488924;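 active = membrane potential signal moves up or down beyond 5 SD from buffer-only wells, on both duplicate plates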
HEK293 MPD ctr 2-2 = second check of TRPC6 modulator effects in parental HEK293 cells; inhibition, % at 10 µM; 2,400 tested, 14% active; membrane potential dye fluorescence; after compound, maximal acetylcholine stimulation; shares compounds with TRPC6 inhibitor;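 active = membrane potential signal drops by more than 5 SD from the mean control signal, in both duplicate plates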;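 note: plate controls were acetylcholine ECmax control wells for no effect and buffer only wells for full effect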
TRPC4 ctr mod = mouse TRPC4 off-target activity of TRPC6 modulators; shares compounds with TRPC6 inhibitor; HEK293 TRPC4/mu-opioid, membrane potential fluorescence; percent change from control (negative = decrease, positive = increase), % at 10 µM; 2,400 tested, 69% active; AID 488927;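 active = membrane potential signal moved up or down beyond 5 SD of buffer control wells, in both duplicate plates, actives on both sides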;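 note: plate controls were assay buffer wells for no effect and DAMGO maximal-effect wells for full effect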
TRPC4/MOR inh 2 = second check of whether TRPC6 modulators also affect mouse TRPC4; shares compounds with TRPC6 inhibitor; HEK293 TRPC4/mu-opioid, membrane potential dye fluorescence; stimulated with maximal-effect DAMGO; 2,400 tested, 55% active; inhibition, % at 10 µM;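 active = drop in membrane potential signal beyond 5 SD of the control wells in both duplicate plates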;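 note: TRPC4 counter screen for TRPC6 hits run under conditions tuned for TRPC6 not TRPC4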
TRPC6 inh conf = mouse TRPC6 inhibitor confirmation; shares compounds with TRPC6 inhibitor; HEK293-TRPC6, membrane potential dye, ACh-evoked depolarization; inhibition, % at 10 µM; 3,300 tested, 43% active; AID 488960;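 active = fluorescence ratio falls more than 5 SD below the full-stimulation control mean, in both duplicate runs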;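 note: integrated fluorescence ratio of peak minus minimum over baseline after agonist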
TRPC6 act conf = mouse TRPC6 activator confirmation | shares compounds with TRPC6 inhibitor | HEK293-TRPC6 membrane potential dye fluorescence, FDSS | activation, % at 10 µM | 2,800 tested, 11% active | AID 488961;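 active = ratio signal rise beyond 5 SD above unstimulated control wells' mean, seen in both duplicate runs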;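 note: plate controls were buffer EC0 wells for no effect and acetylcholine ECmax response for full effect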
The depositor's hits bear a star; i = inactive; . = not tested or not shown.

SMILES | TRPC6 inhibitor | TRPC6 act | TRPC4 PAM | TRPC4 inh | TRPC4 agonist | HEK293 MPD ctr-2 | HEK293 MPD ctr 2-2 | TRPC4 ctr mod | TRPC4/MOR inh 2 | TRPC6 inh conf | TRPC6 act conf | others
COC(=O)CN1C(=O)S/C(=C/c2ccc(N3CCCCC3)o2)C1=O | i | 13* | i | i | i | 162%* | i | 90%* | i | i | 35%*
CN(C)CCCNc1oc(-c2ccc(Cl)cc2)nc1C#N | i | i | i | i | i | . | . | . | . | . | .
COC(=O)c1oc2ccc(Br)cc2c1NC(=O)CN1CCN(C)CC1 | -5.5* | i | i | i | i | i | i | -16%* | 52%* | 48%* | i
CCCCc1ccc(NC(=S)NCc2ccccc2OC)cc1 | i | i | i | i | i | . | . | . | . | . | .
CCOc1ccccc1NC(=O)C(NCC1CCCCC1)c1ccccc1 (stereo not drawn) | i | i | i | i | i | . | . | . | . | . | .
Cc1ccc(N=Cc2c(O)n(C)c(=O)n(C)c2=O)nc1 | -5.6* | i | i | i | i | i | i | -15%* | i | i | i
COC(=O)c1ccccc1NC(=O)COC(C)=O | i | i | i | i | i | . | . | . | . | . | .
N#C/C(=C\c1ccc(O)c(Br)c1)C(=O)N1CCCCC1 | i | i | i | i | i | . | . | . | . | . | .
COc1cccc(CCNC(=O)c2cc(COc3c(F)cccc3F)on2)c1 | i | i | i | i | i | . | . | . | . | . | .
O=[N+]([O-])c1cccc(/C=N/NC2=NCCCCC2)c1 | -5.1* | i | i | i | i | -80%* | i | -15%* | 39%* | i | i
COc1ccc(-c2ccc3oc(-c4ccsc4)cc3c2)cc1 | i | i | i | i | i | . | . | . | . | . | .
COC(=O)c1ccc(CN2CCCC(CCC(=O)NCc3ccc(C)o3)C2)cc1 (stereo not drawn) | -7.9* | i | i | i | i | . | . | . | . | 56%* | i | TRPC4 sel inh 2=i;TRPC4 spec=0.0%*;HEK293 MPD ctr 2-1=i;HEK293 MPD ctr-1=3.2%*
Fc1ccccc1-c1nc(NCCCN2CCOCC2)c2ccccc2n1 | -5.1* | i | i | i | i | -272%* | i | -47%* | 55%* | 52%* | i
COc1cc([N+](=O)[O-])ccc1-c1ccc(/C=N\n2cnnc2)o1 | -9.3* | i | i | i | i | i | i | -61%* | 39%* | i | i
CCCN1CCC(=NNc2ccc(S(=O)(=O)N(CC)CC)cc2[N+](=O)[O-])CC1 | -5.9* | i | i | i | i | i | i | -11%* | 51%* | 46%* | i
COc1ccc(C(F)(F)F)cc1N/C=C/c1nnnn1-c1ccc(C)cc1 | i | i | i | i | i | . | . | . | . | . | .
CCCc1cc(=O)[nH]c(SCC(=O)Nc2ccc(Br)cc2Br)n1 | i | i | i | i | i | . | . | . | . | . | .
CCOC(=O)c1cn(C2CC2)c2c(F)c(NCCCN(C)C)c(F)cc2c1=O | -7.4* | i | i | i | i | . | . | . | . | 67%* | i | TRPC4 sel inh 2=i;TRPC4 spec=-23%*;HEK293 MPD ctr 2-1=0.0%*;HEK293 MPD ctr-1=-436%*
C=CCc1c(C)nc(N2CCSCC2)[nH]c1=O | i | i | i | i | i | . | . | . | . | . | .
O=C(CCn1cccn1)Nc1ccc(-c2ccno2)cc1 | i | i | i | i | i | . | . | . | . | . | .
O=S(=O)(NCCNc1ncc(C(F)(F)F)cc1Cl)C(F)(F)F | -5.3* | i | i | i | i | i | i | 14%* | 32%* | 50%* | i
CN(C)c1ccc2c(c1)OC(N)=C(C#N)C2c1cccc(F)c1 (stereo not drawn) | i | 12* | i | i | 56* | 413%* | i | 30%* | 45%* | i | 44%*
COCCNC(=O)c1onc(CSc2ccncc2)c1C(=O)NCCOC | i | i | i | i | i | . | . | . | . | . | .
CCSc1ccc2cc(OC)ccc2[n+]1CC | -7.6* | i | i | i | i | . | . | . | . | 62%* | i | TRPC4 sel inh 2=76%*;TRPC4 spec=-21%*;HEK293 MPD ctr 2-1=39%*;HEK293 MPD ctr-1=-314%*
CCc1ccccc1NC1=NCC(=O)N1C1CCCC1 | i | i | i | i | i | . | . | . | . | . | .
Cc1cc(CN2CCCC(CO)(Cc3cccc(Cl)c3)C2)n[nH]1 (stereo not drawn) | i | i | i | i | i | . | . | . | . | . | .
N=c1oc2ccccc2cc1C(=O)NC1CCCCCC1 | i | i | i | i | i | . | . | . | . | . | .
CCN1CCN(c2nc3c(c(=O)[nH]c(=O)n3C)n2CCCc2ccccc2)CC1 | i | i | i | i | i | . | . | . | . | . | .
CCCC(=O)NC(c1ccc2c(c1)OCO2)c1cc(Cl)c2cccnc2c1O (stereo not drawn) | -5.8* | i | i | i | i | 118%* | i | i | i | i | i
O=C(Sc1ccccc1)c1cccc(Cn2cc(C(F)(F)F)ccc2=O)c1 | i | i | i | i | i | . | . | . | . | . | .

Screens deposited in PubChem BioAssay by Johns Hopkins Ion Channel Center.
